Experimental data as given in ChEMBL document CHEMBL2086320, “New synthetic inhibitors of fatty acid synthase with anticancer activity” (J Med Chem, 2012).
Calls of active or inactive are those of the source. No cut-off for these calls is given here.

Columns and labels:
[1] = system: SK-BR-3; assay: Cytotoxicity against human SKBR3 cells after 48 hrs by MTT assay; type: functional, cell-based; details: SK-BR-3, 48 h
Procedure, shortened: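 MTT colorimetric assay: cells seeded at 5 or 7 x 10³ cells/well, attached overnight, then given fresh medium with a range of compound concentrations for 48 h at 37 °C, 5% CO2. MTT added for 3 h, formazan dissolved in DMSO, absorbance read at 570 or 540 nm. IC50 as mean±SEM from at least two independent experiments in duplicate or triplicate.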

[2] = target: Fatty acid synthase (Homo sapiens) (UniProt P49327); assay: Inhibition of FASN in human SK-BR-3 cells assessed as oxidation of NADPH at 22 uM after 24 hrs by Spectrophotometric analysis relative to control; type: cell-based
[3] = target: Fatty acid synthase (Homo sapiens) (UniProt P49327); assay: Inhibition of FASN in human SK-BR-3 cells assessed as oxidation of NADPH at 8 uM after 24 hrs by Spectrophotometric analysis relative to control; type: cell-based
[4] = target: Fatty acid synthase (Homo sapiens) (UniProt P49327); assay: Inhibition of FASN in human SK-BR-3 cells assessed as oxidation of NADPH at 31 uM after 24 hrs by Spectrophotometric analysis relative to control; type: cell-based
[5] = target: Receptor tyrosine-protein kinase erbB-2 (Homo sapiens) (UniProt P04626); assay: Inhibition of HER2 phosphorylation in human SK-BR-3 cells after 6 hrs by Western blot analysis; type: cell-based; details: concentration not given here
Procedure, shortened: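 SK-Br3 cells treated for 6, 12 or 24 h, harvested with trypsin-EDTA, lysed in Tris-HCl pH 7.5/EDTA/NaCl/PMSF buffer at 4 °C. Equal protein run on 3-8% SDS-PAGE and transferred to nitrocellulose. Membranes probed overnight at 4 °C with anti-phospho-HER2 mouse monoclonal, then peroxidase secondary and chemiluminescence. Re-probed for β-actin as loading control. Gels are representative of at least two independent experiments.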

[6] = target: Fatty acid synthase (Homo sapiens) (UniProt P49327); assay: Inhibition of FASN in human SK-BR-3 cells assessed as oxidation of NADPH at 76 uM after 24 hrs by Spectrophotometric analysis relative to control; type: cell-based
[7] = target: Fatty acid synthase (Homo sapiens) (UniProt P49327); assay: Inhibition of FASN in human SK-BR-3 cells assessed as oxidation of NADPH at 39 uM after 24 hrs by Spectrophotometric analysis relative to control; type: cell-based
[8] = target: Fatty acid synthase (Homo sapiens) (UniProt P49327); assay: Inhibition of FASN in human SK-BR-3 cells assessed as oxidation of NADPH at 36 uM after 24 hrs by Spectrophotometric analysis relative to control; type: cell-based
[9] = target: Fatty acid synthase (Homo sapiens) (UniProt P49327); assay: Inhibition of FASN in human SK-BR-3 cells assessed as oxidation of NADPH at 41 uM after 24 hrs by Spectrophotometric analysis relative to control; type: cell-based
[10] = target: Fatty acid synthase (Homo sapiens) (UniProt P49327); assay: Inhibition of FASN in human SK-BR-3 cells assessed as oxidation of NADPH at 17 uM after 24 hrs by Spectrophotometric analysis relative to control; type: cell-based
[11] = target: Fatty acid synthase (Homo sapiens) (UniProt P49327); assay: Inhibition of FASN in human SK-BR-3 cells assessed as oxidation of NADPH at 42 uM after 24 hrs by Spectrophotometric analysis relative to control; type: cell-based
[12] = target: Fatty acid synthase (Homo sapiens) (UniProt P49327); assay: Inhibition of FASN in human SK-BR-3 cells assessed as oxidation of NADPH at 28 uM after 24 hrs by Spectrophotometric analysis relative to control; type: cell-based
[13] = target: Fatty acid synthase (Homo sapiens) (UniProt P49327); assay: Inhibition of FASN in human SK-BR-3 cells assessed as oxidation of NADPH at 23 uM after 24 hrs by Spectrophotometric analysis relative to control; type: cell-based
[14] = target: Fatty acid synthase (Homo sapiens) (UniProt P49327); assay: Inhibition of FASN in human SK-BR-3 cells assessed as oxidation of NADPH at 47 uM after 24 hrs by Spectrophotometric analysis relative to control; type: cell-based
[15] = target: Fatty acid synthase (Homo sapiens) (UniProt P49327); assay: Inhibition of FASN in human SK-BR-3 cells assessed as oxidation of NADPH at 5 uM after 24 hrs by Spectrophotometric analysis relative to control; type: cell-based
[16] = target: Fatty acid synthase (Homo sapiens) (UniProt P49327); assay: Inhibition of FASN in human SK-BR-3 cells assessed as oxidation of NADPH at 78 uM after 24 hrs by Spectrophotometric analysis relative to control; type: cell-based
[17] = target: Fatty acid synthase (Homo sapiens) (UniProt P49327); assay: Inhibition of FASN in human SK-BR-3 cells assessed as oxidation of NADPH at 26 uM after 24 hrs by Spectrophotometric analysis relative to control; type: cell-based
[18] = target: Fatty acid synthase (Homo sapiens) (UniProt P49327); assay: Inhibition of FASN in human SK-BR-3 cells assessed as oxidation of NADPH at 25 uM after 24 hrs by Spectrophotometric analysis relative to control; type: cell-based

Sequence of Fatty acid synthase (Homo sapiens) (P49327 whole entry, looked up): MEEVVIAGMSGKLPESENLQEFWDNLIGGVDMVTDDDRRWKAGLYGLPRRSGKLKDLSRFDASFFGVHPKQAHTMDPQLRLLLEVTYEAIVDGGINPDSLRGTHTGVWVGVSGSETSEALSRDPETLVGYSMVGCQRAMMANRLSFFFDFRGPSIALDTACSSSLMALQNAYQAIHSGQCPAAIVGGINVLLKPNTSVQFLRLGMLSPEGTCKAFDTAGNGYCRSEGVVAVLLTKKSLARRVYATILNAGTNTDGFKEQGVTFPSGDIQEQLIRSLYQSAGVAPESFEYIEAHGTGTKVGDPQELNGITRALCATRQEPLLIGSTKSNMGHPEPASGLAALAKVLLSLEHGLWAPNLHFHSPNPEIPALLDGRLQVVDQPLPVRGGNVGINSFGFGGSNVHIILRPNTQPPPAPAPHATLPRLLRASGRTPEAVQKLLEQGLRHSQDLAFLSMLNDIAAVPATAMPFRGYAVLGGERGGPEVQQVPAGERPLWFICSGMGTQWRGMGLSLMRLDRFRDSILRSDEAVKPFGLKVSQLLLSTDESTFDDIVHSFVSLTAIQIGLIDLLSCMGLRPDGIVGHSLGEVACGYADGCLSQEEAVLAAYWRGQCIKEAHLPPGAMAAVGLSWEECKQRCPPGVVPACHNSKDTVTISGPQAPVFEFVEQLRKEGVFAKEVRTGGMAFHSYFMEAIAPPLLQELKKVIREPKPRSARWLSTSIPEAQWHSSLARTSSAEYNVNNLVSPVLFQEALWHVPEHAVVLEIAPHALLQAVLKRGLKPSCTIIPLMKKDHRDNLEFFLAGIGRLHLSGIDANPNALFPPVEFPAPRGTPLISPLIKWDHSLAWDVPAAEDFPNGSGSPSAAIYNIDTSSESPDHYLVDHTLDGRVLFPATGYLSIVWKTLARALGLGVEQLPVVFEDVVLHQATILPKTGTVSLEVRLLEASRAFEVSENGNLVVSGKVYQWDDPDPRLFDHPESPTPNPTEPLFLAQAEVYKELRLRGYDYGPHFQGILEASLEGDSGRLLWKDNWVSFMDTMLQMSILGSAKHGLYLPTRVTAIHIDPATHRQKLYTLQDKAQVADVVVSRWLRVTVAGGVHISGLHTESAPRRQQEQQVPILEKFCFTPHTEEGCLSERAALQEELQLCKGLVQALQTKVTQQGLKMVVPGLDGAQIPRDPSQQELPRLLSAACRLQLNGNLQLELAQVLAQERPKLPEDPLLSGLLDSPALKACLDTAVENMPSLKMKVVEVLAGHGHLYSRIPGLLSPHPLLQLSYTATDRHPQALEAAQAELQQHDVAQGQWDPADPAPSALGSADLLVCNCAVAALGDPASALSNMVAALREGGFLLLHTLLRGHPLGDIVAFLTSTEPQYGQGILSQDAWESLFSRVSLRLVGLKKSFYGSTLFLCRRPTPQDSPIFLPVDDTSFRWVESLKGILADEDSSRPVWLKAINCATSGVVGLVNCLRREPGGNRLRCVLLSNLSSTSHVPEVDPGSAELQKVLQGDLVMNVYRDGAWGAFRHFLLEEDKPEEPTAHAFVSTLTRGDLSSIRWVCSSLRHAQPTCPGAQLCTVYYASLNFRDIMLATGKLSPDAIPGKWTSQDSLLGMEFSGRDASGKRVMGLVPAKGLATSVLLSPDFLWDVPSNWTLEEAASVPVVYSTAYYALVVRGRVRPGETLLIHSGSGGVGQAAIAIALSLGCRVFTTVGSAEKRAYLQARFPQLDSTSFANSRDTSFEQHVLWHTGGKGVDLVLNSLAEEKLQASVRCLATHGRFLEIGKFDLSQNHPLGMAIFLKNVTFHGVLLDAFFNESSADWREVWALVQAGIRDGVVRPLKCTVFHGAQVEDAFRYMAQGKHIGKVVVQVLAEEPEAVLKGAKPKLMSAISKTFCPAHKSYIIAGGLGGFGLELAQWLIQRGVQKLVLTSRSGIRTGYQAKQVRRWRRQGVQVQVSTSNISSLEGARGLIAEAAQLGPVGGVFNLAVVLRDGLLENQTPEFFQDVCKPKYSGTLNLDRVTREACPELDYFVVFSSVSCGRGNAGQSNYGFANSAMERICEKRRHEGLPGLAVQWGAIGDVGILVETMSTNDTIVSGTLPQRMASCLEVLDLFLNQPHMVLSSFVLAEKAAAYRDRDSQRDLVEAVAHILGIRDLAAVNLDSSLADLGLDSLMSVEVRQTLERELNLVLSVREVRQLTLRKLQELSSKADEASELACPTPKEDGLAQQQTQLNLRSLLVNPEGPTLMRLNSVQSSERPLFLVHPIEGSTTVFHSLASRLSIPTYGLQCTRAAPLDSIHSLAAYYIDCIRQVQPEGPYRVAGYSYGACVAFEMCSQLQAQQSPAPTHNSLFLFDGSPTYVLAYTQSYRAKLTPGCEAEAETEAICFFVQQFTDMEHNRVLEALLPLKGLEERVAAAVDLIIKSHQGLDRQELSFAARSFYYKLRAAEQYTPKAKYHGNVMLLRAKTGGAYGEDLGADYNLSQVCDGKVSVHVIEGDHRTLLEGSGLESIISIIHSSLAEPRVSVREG
Sequence of Receptor tyrosine-protein kinase erbB-2 (Homo sapiens) (P04626 whole entry): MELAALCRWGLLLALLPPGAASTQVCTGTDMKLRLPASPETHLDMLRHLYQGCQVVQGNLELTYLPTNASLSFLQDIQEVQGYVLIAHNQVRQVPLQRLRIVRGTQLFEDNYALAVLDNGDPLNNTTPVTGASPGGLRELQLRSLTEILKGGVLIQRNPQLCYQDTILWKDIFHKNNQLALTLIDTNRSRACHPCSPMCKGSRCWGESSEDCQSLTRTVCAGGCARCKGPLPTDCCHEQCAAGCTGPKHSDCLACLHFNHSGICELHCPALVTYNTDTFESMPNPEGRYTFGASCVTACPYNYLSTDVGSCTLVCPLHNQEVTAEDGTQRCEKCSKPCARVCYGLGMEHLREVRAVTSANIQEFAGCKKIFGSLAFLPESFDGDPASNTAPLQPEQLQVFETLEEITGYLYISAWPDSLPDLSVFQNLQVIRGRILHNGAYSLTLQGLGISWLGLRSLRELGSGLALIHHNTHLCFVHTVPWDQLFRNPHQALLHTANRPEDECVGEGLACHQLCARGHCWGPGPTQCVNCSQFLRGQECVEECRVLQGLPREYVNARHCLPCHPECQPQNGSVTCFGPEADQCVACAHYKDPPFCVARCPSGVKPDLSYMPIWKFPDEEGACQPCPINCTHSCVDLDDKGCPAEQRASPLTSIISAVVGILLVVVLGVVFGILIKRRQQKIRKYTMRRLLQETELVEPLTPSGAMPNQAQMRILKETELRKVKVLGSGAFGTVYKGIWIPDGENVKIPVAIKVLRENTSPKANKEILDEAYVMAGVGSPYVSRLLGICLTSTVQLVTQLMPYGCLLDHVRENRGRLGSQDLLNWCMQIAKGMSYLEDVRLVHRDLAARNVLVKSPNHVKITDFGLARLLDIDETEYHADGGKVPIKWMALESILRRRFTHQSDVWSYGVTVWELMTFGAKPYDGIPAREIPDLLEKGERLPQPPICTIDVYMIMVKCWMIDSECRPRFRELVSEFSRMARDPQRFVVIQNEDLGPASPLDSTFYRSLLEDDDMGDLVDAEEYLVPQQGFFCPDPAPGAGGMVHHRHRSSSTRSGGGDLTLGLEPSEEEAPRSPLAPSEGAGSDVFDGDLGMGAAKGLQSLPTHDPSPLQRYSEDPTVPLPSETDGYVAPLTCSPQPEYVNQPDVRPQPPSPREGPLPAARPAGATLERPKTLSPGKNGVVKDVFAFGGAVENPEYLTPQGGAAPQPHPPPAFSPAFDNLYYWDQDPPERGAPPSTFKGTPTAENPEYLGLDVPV

Row | Structure (SMILES) | IC50 [1] [µM] | also measured
1 | O=C(Oc1ccccc1OC(=O)c1cc(O)c(O)c(O)c1)c1cc(O)c(O)c(O)c1 | 125 | –
2 | O=C(O[C@H]1CC[C@@H](OC(=O)c2cc(O)c(O)c(O)c2)c2ccccc21)c1cc(O)c(O)c(O)c1 | 22 | inhibition [2]: inactive
3 | COc1cc(OC(=O)c2cc(O)c(O)c(O)c2)ccc1OC(=O)c1cc(O)c(O)c(O)c1 | 8 | inhibition [3]: inactive
4 | O=C(Oc1cc2c(c(OC(=O)c3cc(O)c(O)c(O)c3)c1)CCCC2)c1cc(O)c(O)c(O)c1 | 31 | inhibition [4]: inactive
5 | O=C(O[C@@H]1Cc2c(O)cc(O)cc2O[C@@H]1c1cc(O)c(O)c(O)c1)c1cc(O)c(O)c(O)c1 [EPIGALOCATECHIN GALLATE] | 149 | inhibition [5]: 18%
6 | O=C(Oc1cc2ccccc2cc1OC(=O)c1cc(O)c(O)c(O)c1)c1cc(O)c(O)c(O)c1 | 76 | inhibition [6]: 31%
7 | O=C(O[C@@H]1CCCC[C@H]1OC(=O)c1cc(O)c(O)c(O)c1)c1cc(O)c(O)c(O)c1 (relative stereo) | > 150 | –
8 | O=C(Oc1ccc2c(OC(=O)c3cc(O)c(O)c(O)c3)cccc2c1)c1cc(O)c(O)c(O)c1 | 39 | inhibition [7]: inactive
9 | O=C(O[C@H]1CCCC[C@H]1OC(=O)c1cc(O)c(O)c(O)c1)c1cc(O)c(O)c(O)c1 | > 150 | –
10 | COC(=O)c1cc(OC(=O)c2cc(O)c(O)c(O)c2)ccc1OC(=O)c1cc(O)c(O)c(O)c1 | 36 | inhibition [8]: 43%
11 | O=C(Oc1ccc(OC(=O)c2cc(O)c(O)c(O)c2)c2c1CCCC2)c1cc(O)c(O)c(O)c1 | 41 | inhibition [9]: inactive
12 | O=C(Oc1cc(OC(=O)c2cc(O)c(O)c(O)c2)c2ccccc2c1)c1cc(O)c(O)c(O)c1 | 21 | –
13 | O=C(Oc1ccc(OC(=O)c2cc(O)c(O)c(O)c2)c(-c2ccccc2)c1)c1cc(O)c(O)c(O)c1 | 17 | inhibition [10]: inactive
14 | O=C(Oc1cccc(OC(=O)c2cc(O)c(O)c(O)c2)c1)c1cc(O)c(O)c(O)c1 | 42 | inhibition [11]: inactive
15 | COC(=O)c1cc(OC(=O)c2cc(O)c(O)c(O)c2)c2ccccc2c1OC(=O)c1cc(O)c(O)c(O)c1 | 28 | inhibition [12]: inactive
16 | O=C(OCCOC(=O)c1cc(O)c(O)c(O)c1)c1cc(O)c(O)c(O)c1 | > 150 | –
17 | Cc1cc(OC(=O)c2cc(O)c(O)c(O)c2)ccc1OC(=O)c1cc(O)c(O)c(O)c1 | 23 | inhibition [13]: inactive
18 | O=C(O[C@H]1CC[C@H](OC(=O)c2cc(O)c(O)c(O)c2)c2ccccc21)c1cc(O)c(O)c(O)c1 | 42 | inhibition [11]: 41%
19 | O=C(Oc1ccc2cccc(OC(=O)c3cc(O)c(O)c(O)c3)c2c1)c1cc(O)c(O)c(O)c1 | 47 | inhibition [14]: inactive
20 | O=C(Oc1ccc2cc(OC(=O)c3cc(O)c(O)c(O)c3)ccc2c1)c1cc(O)c(O)c(O)c1 | 5 | inhibition [15]: inactive
21 | O=C(Oc1cccc2cccc(OC(=O)c3cc(O)c(O)c(O)c3)c12)c1cc(O)c(O)c(O)c1 | 78 | inhibition [16]: inactive
22 | O=C(Oc1ccc2ccc(OC(=O)c3cc(O)c(O)c(O)c3)cc2c1)c1cc(O)c(O)c(O)c1 | 26 | inhibition [17]: inactive
23 | O=C(Oc1ccc2ccccc2c1OC(=O)c1cc(O)c(O)c(O)c1)c1cc(O)c(O)c(O)c1 | 74 | –
24 | O=C(Oc1ccc(OC(=O)c2cc(O)c(O)c(O)c2)c2ccccc12)c1cc(O)c(O)c(O)c1 | 29 | –
25 | O=C(Oc1ccc(OC(=O)c2cc(O)c(O)c(O)c2)cc1)c1cc(O)c(O)c(O)c1 | 25 | inhibition [18]: inactive
26 | O=C(Oc1cccc2c(OC(=O)c3cc(O)c(O)c(O)c3)cccc12)c1cc(O)c(O)c(O)c1 | 26 | inhibition [17]: 30%
